This note sets out measurements from ChEMBL document CHEMBL2429830, “Antimycobacterial labdane diterpenes from Leucas stelligera” (J Nat Prod, 2013).

≈ marks a conversion by molar mass, not a printed value. Calls of active or inactive are those of the source. The rule behind the calls is not given here.

Experiment [1] deals with HepG2. As to the kind of experiment: Cytotoxicity against human HepG2 cells assessed as growth inhibition at 100 ug/mL after 120 hrs by MTT assay relative to control. The settings on record: HepG2, 120 h, read-out: GI. In kind it is functional. A digest of the protocol:
(§1)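 MTT (10 μL of 5 mg/mL) added for 1 h at 37 °C. Formazan dissolved in 2-propanol for 4 h, read at 490 nm against cell-free blank. DMSO-carrier wells taken as 100% growth.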
(Tetrazolium dyes change colour on reduction, which living cells bring about.)

For experiment [2], the system named is HepG2. Kind of experiment: Cytotoxicity against human HepG2 cells assessed as growth inhibition at IC90 after 120 hrs by MTT assay relative to control. In kind it is functional. A digest of the protocol:
as §1

The subject of experiment [3] is THP-1. As to the kind of experiment: Cytotoxicity against human THP1 cells assessed as growth inhibition at 100 ug/mL after 72 hrs by MTT assay relative to control. In kind it is functional. The conditions noted are these: THP-1, 72 h, read-out: GI. The method, boiled down:
(§2)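 Viability by MTT (1 h, 37 °C), formazan taken up in 2-propanol 4 h, absorbance 490 nm against cell-free blank. Medium with matching DMSO served as 100% growth.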

In experiment [4] the test system is THP-1. Kind of experiment: Cytotoxicity against human THP1 cells assessed as growth inhibition at IC90 after 72 hrs by MTT assay relative to control. In kind it is functional. A digest of the protocol: as §2
Experiment [5] concerns MCF7. Kind of experiment: Cytotoxicity against human MCF7 cells assessed as growth inhibition at 100 ug/mL after 192 hrs by MTT assay relative to control. Type of experiment: functional. The settings on record: MCF7, 192 h, read-out: GI. The method, boiled down: (§3)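 MCF-7 cells at ~10^5 cells/mL, 24 h adherence at 37 °C. MTT read-out: 1 h with MTT at 37 °C, then 2-propanol solubilization for 4 h, OD 490 nm versus cell-free wells. Growth expressed relative to DMSO-only controls (100%).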

In experiment [6] the test system is MCF7. Kind of experiment: Cytotoxicity against human MCF7 cells assessed as growth inhibition at IC90 after 192 hrs by MTT assay relative to control. In kind it is functional. The method, boiled down:
as §3

Experiment [7] concerns Escherichia coli. As to the kind of experiment: Antibacterial activity against Escherichia coli DH5[alpha] assessed as growth inhibition at IC90 after 6 hrs relative to control. In kind it is functional.
The subject of experiment [8] is Mycolicibacterium smegmatis. Kind of experiment: Antimycobacterial activity against Mycobacterium smegmatis MC2 155 assessed as inhibition of cell viability at IC90 measured on day 3 by XTT assay in presence of menadione relative to control. Type of experiment: functional, str. MC2 155.
Experiment [9] has as its system Mycobacterium tuberculosis. Kind of experiment: Antimycobacterial activity against Mycobacterium tuberculosis H37Ra assessed as inhibition of cell viability measured on day 8 by XTT assay in presence of menadione. In kind it is functional, organism-based. The conditions noted are these: 192 h. A digest of the protocol: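 H37Ra log-phase culture grown in M. pheli medium at 37 °C, sonicated, then seeded at about 10^5 cells/mL. Serial dilutions of DMSO-dissolved samples were tested, with isoniazid as positive control, at 37 °C in a CO2 incubator for 8 days. Viability was read by XTT (200 μM, 20 min) then menadione (60 μM, 40 min), OD470. IC50 and IC90 came from dose-response curves.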

For experiment [10], the system named is Mycobacterium tuberculosis. As to the kind of experiment: Antimycobacterial activity against Mycobacterium tuberculosis H37Ra assessed as inhibition of cell viability at 100 ug/mL measured on day 8 by XTT assay in presence of menadione. In kind it is functional, organism-based. The method, boiled down:
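M. tuberculosis H37Ra (ATCC 25177) grown aerobically to log phase in M. pheli medium at 37 °C, 150 rpm, then sonicated 2 min. About 10^5 cells/mL, 250 μL per well, exposed to DMSO-dissolved samples at 100 μg/mL and incubated at 37 °C in a CO2 incubator. Day 8 read-out: OD470 blank, XTT 200 μM for 20 min, menadione 60 μM for 40 min, then OD470.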

Experiment [11] deals with Escherichia coli. As to the kind of experiment: Antibacterial activity against Escherichia coli DH5[alpha] assessed as growth inhibition after 6 hrs. Type of experiment: functional.
Experiment [12] concerns Mycolicibacterium smegmatis. Kind of experiment: Antimycobacterial activity against Mycobacterium smegmatis MC2 155 assessed as inhibition of cell viability measured on day 3 by XTT assay in presence of menadione. In kind it is functional. The conditions noted are these: str. MC2 155, 72 h. A digest of the protocol:
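M. smegmatis mc2 155 in microplate wells; on day 3, OD470 read as blank, then XTT (200 μM) added, shaken 1 min and held 20 min at 37 °C. Menadione (60 μM) was then added, mixed 1 min and held another 20 min at 37 °C before the final OD470 reading.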

The test system of experiment [13] is HepG2. As to the kind of experiment: Cytotoxicity against human HepG2 cells assessed as growth inhibition after 120 hrs by MTT assay. In kind it is functional. The settings on record: HepG2, 120 h. The method, boiled down:
as §1

Experiment [14] relates to THP-1. As to the kind of experiment: Cytotoxicity against human THP1 cells assessed as growth inhibition after 72 hrs by MTT assay. The settings on record: THP-1, 72 h. In kind it is functional. The method, boiled down:
as §2

In experiment [15] the test system is MCF7. As to the kind of experiment: Cytotoxicity against human MCF7 cells assessed as growth inhibition after 192 hrs by MTT assay. Type of experiment: functional. The conditions noted are these: MCF7, 192 h. A digest of the protocol:
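MCF-7 cells at ~10^5 cells/mL, 24 h adherence at 37 °C. […] MTT read-out: 1 h with MTT at 37 °C, then 2-propanol solubilization for 4 h, OD 490 nm versus cell-free wells. Growth expressed relative to DMSO-only controls (100%).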

As for `C[C@@H]1CC[C@H]2C(C)(C)CCC[C@]2(C)[C@@]1(O)CC/C(=C/CO)CO`, the inhibition of growth at 100 µg/mL with HepG2 [1] was found to be 21.5%; with THP-1 [3], 9.07%; in the experiment with MCF7 [5], 3.54%. The “growth inhibition (GI)” value in the experiment on HepG2 [2] turned out to be 21.48%; in the experiment with THP-1 [4], 9.07%; in the experiment on MCF7 [6], 3.54%; with Escherichia coli [7], 11.47%. In experiment [8], the “inhibition (INH)” value is 30.57%. The half-maximal inhibitory concentration (IC50) in experiment [9] is 9.8 µg/mL.

`COc1cc(O)c2c(=O)cc(-c3ccc(O)c(OC)c3)oc2c1`: the inhibition entry in experiment [10] is “inactive”.

Regarding `C=C[C@](C)(O)CC[C@@H]1[C@@]2(C)CCCC(C)(C)[C@H]2CC[C@@]1(C)O`, the inhibition of growth at 100 µg/mL in the experiment on THP-1 [3] came to 96.4%. In addition, the IC50 in experiment [9] amounted to 5.95 µg/mL.

In the case of `CO[C@H]1/C=C/O[C@@]2(C)Oc3c(C)c(O)c4c(O)c(c(/C=N/N5CCN(C)CC5)c(O)c4c3C2=O)NC(=O)/C(C)=C\C=C\[C@H](C)[C@H](O)[C@@H](C)[C@@H](O)[C@@H](C)[C@H](OC(C)=O)[C@@H]1C` [RIFAMPIN], the IC90 with Escherichia coli [11] came to 0.5 µg/mL (≈ 0.608 µM); in experiment [12], 0.2 µg/mL.

Consider `NNC(=O)c1ccncc1` [ISONIAZID], for which the IC90 in experiment [9] is 0.055 µg/mL.

With `C[C@@H]1CC[C@H]2C(C)(C)CCC[C@]2(C)[C@@]12CC[C@]1(CO[C@H](O)C1)O2`, the inhibition of growth at 100 µg/mL in the experiment on HepG2 [1] was 14.4%; in the experiment with THP-1 [3], 21.7%; with MCF7 [5], 42.4%. Besides, the “growth inhibition (GI)” value with HepG2 [2] is 6.92%; with THP-1 [4] it was 8.18%; with MCF7 [6], 28.98%; with Escherichia coli [7], 23.15%. In experiment [8], the “inhibition (INH)” value is 47.83%. Moreover, in experiment [9], the IC50 was 5.55 µg/mL. For the same molecule, the IC90 in experiment [9] amounted to 14.9 µg/mL.

Regarding `CC(=O)O[C@H]1C(=O)[C@@]2(C)[C@H]([C@H](OC(=O)c3ccccc3)[C@]3(O)C[C@H](OC(=O)[C@H](O)[C@@H](NC(=O)c4ccccc4)c4ccccc4)C(C)=C1C3(C)C)[C@]1(OC(C)=O)CO[C@@H]1C[C@@H]2O` [PACLITAXEL], the IC90 in the experiment on HepG2 [13] is 78.9 µg/mL (≈ 92.4 µM); in the experiment with THP-1 [14], 98.6 µg/mL (≈ 115 µM); in the experiment on MCF7 [15], 107 µg/mL (≈ 125 µM). Also, the inhibition of growth at 100 µg/mL in the experiment with HepG2 [1] amounted to 87.9%; in the experiment with THP-1 [3] it was 82.5%; with MCF7 [5], 86.7%.

What is called IC50 is the concentration at which inhibition is half-maximal. One may read the IC90 as the point of the concentration-response curve where the effect stands at 90%.
